Assay results: ChEMBL document CHEMBL1143978, “Novel 1,3,4-thiadiazolium-2-phenylamine chlorides derived from natural piperine as trypanocidal agents: chemical and biological studies” (Bioorg Med Chem, 2008)

Experiments:
Trypanosoma cruzi [1] = test: Antiparasitic activity against Trypanosoma cruzi Y epimastigote; format: functional, organism-based
How it was run: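 Y-strain epimastigotes (1×10^5 cells) grown in BHI with hemin, folic acid and 5% heat-inactivated FCS at 28 °C, with or without compound. DMSO final was 0.05%, and controls contained the same DMSO. After 7 days, live parasites were counted directly in a Neubauer chamber. IC50 is the mean of triplicate experiments.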

[2] = Cytotoxicity against mouse macrophages after 72 hrs; format: cell-based, Macrophage; details: read-out: LD50
How it was run: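 Murine peritoneal macrophages seeded at 1.10⁶ cells/well in RPMI with 10% FCS and allowed to attach 24 h at 37 °C. Exposed 72 h to compounds in DMSO (final solvent at most 0.05%). Washed with PBS, trypan blue added (final 0.01%), and 200 cells counted in a Neubauer chamber for membrane permeability. IC50 is the mean of triplicate experiments.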

Trypanosoma cruzi [3] = test: Antiparasitic activity against Trypanosoma cruzi Y amastigotes; format: functional, organism-based
How it was run: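 Resident peritoneal macrophages from uninfected BALB/c mice, once adhered, infected with T. cruzi metacyclic trypomastigotes at 10:1 parasite/macrophage for 1 h at 37 °C, 5% CO2. Free parasites washed off with PBS, then 72 h with compound at […]. Methanol-fixed, Giemsa-stained. 200 cells counted in triplicate for % infected cells, amastigotes per macrophage and endocytic index.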

Trypanosoma cruzi [4] = test: Antiparasitic activity against Trypanosoma cruzi Y trypomastigotes; format: functional, organism-based

Compound | IC50 (Trypanosoma cruzi [1]) [µM] | CC50 at 72 h [2] [µM] | IC50 (Trypanosoma cruzi [3]) [µM] | IC50 (Trypanosoma cruzi [4]) [µM]
C(=C\c1sc(Nc2ccccc2)n[n+]1-c1ccccc1)/c1ccc2c(c1)OCO2 | 4.13 | 1.95 |  | 
c1ccc(Nc2n[n+](-c3ccccc3)c(-c3ccc4c(c3)OCO4)s2)cc1 | 113 |  |  | 
O=C(/C=C/C=C/c1ccc2c(c1)OCO2)N1CCCCC1 [PIPERINE] | 7.31 | 20 | 4.91 | 
O=C(Cn1ccnc1[N+](=O)[O-])NCc1ccccc1 [BENZNIDAZOLE] |  |  | 2.51 | 6.61
c1ccc(Nc2n[n+](-c3ccccc3)c(CCc3ccc4c(c3)OCO4)s2)cc1 | 83.4 |  |  | 
O=[N+]([O-])c1cc2c(cc1CCCCc1sc(Nc3ccccc3)n[n+]1-c1ccccc1)OCO2 | 45.2 |  |  | 
O=[N+]([O-])c1cc2c(cc1CCc1sc(Nc3ccccc3)n[n+]1-c1ccccc1)OCO2 | 40.8 |  |  | 
O=[N+]([O-])c1cc2c(cc1-c1sc(Nc3ccccc3)n[n+]1-c1ccccc1)OCO2 | 13.4 | 6.62 |  | 
O=[N+]([O-])c1cc2c(cc1/C=C/c1sc(Nc3ccccc3)n[n+]1-c1ccccc1)OCO2 | 0.64 | 1.08 |  | 
C(/C=C/c1sc(Nc2ccccc2)n[n+]1-c1ccccc1)=C\c1ccc2c(c1)OCO2 | 10.8 | 38.6 | 1.35 | 6.7
c1ccc(Nc2n[n+](-c3ccccc3)c(CCCCc3ccc4c(c3)OCO4)s2)cc1 | 31.5 |  |  | 
